A short description of data set [1]: Growth inhibition of human NCI/ADR cells after 48 hrs by sulforhodamine B assay. Format: functional. In short, it runs like this: (§1)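 Cells in 96-well plates were exposed for 48 h at 37 °C in 5% CO2 to compounds at 0.25, 2.5, 25 and […] in DMSO/RPMI. Doxorubicin was the positive control at […]. Cells were then fixed with 50% trichloroacetic acid and stained with sulforhodamine B, with protein read at 540 nm. TGI (the concentration where T = T0) was taken by non-linear regression of each cell line's concentration-response curve.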
(Sulforhodamine B stains cellular protein and so reports cell mass.)

A short description of data set [2]: Growth inhibition of human HaCaT cells after 48 hrs by sulforhodamine B assay. Format: cell-based. Summed up: as §1
For data set [3], the system named is 786-0. Nature of the data set: Growth inhibition of human 786-0 cells after 48 hrs by sulforhodamine B assay. Format: functional. In short, it runs like this: as §1
Data set [4] deals with OVCAR-3. Briefly: Growth inhibition of human OVCAR3 cells after 48 hrs by sulforhodamine B assay. Format: functional. In short, it runs like this:
as §1

Data set [5] concerns U-251. Briefly: Growth inhibition of human U251 cells after 48 hrs by sulforhodamine B assay. Format: functional. In short, it runs like this:
as §1

Data set [6] deals with HT-29. Nature of the data set: Growth inhibition of human HT-29 cells after 48 hrs by sulforhodamine B assay. Format: functional. In short, it runs like this: as §1
The subject of data set [7] is NCI-H460. Nature of the data set: Growth inhibition of human NCI-H460 cells after 48 hrs by sulforhodamine B assay. Format: functional. Summed up: as §1
Data set [8] relates to MCF7. Briefly: Growth inhibition of human MCF7 cells after 48 hrs by sulforhodamine B assay. Format: functional. In short, it runs like this: as §1

In general, TGI refers to the concentration giving total growth inhibition. A low value points to more potent growth arrest.

On to `COc1ccc(C2CC(=O)C(Br)=CO2)cc1` (stereo unspecified), for which the GI in data set [1] worked out at 52.9 µM; in data set [3] it was 33.4 µM; in data set [4] it was 113.5 µM; in data set [5], 46.4 µM; in data set [6] it was 69 µM; in data set [7], 117.7 µM. The compound further came in with a GI in data set [8] of 42.2 µM. Besides, in data set [2], the TGI at 48 h amounted to 164 µM.

Take `O=C1C=CCC(/C=C/c2ccccc2)N1` (stereo unspecified): the GI in data set [1] was 966.6 µM; in data set [3] it was above 1254.8 µM; in data set [4], above 1254.8 µM; in data set [5], 797.6 µM; in data set [6] it was 1195.8 µM; in data set [7] it was 928.5 µM. The same compound showed a GI in data set [8] of 607.4 µM. Also, the TGI at 48 h in data set [2] was above 1250 µM.

As for `COc1ccc(/C=C/C2CC=CC(=O)O2)cc1` (racemic), the GI in data set [1] came out at 17.3 µM; in data set [3], 21.6 µM; in data set [4] it was 61.5 µM; in data set [5], 20.6 µM; in data set [6], 33.7 µM; in data set [7], 28.3 µM. Moreover, in data set [8], the GI came to 25.5 µM. In data set [2], this compound registered a TGI at 48 h of 58.8 µM.

Consider `COc1cc(OC)c(OC)cc1/C=C/C1CC=CC(=O)N1` (stereo unspecified), for which the GI in data set [1], in data set [3], in data set [4], in data set [5], in data set [6] and in data set [7] was above 864.1 µM throughout. Moreover, in data set [8], the GI was above 864.1 µM. In data set [2], this compound came in with a TGI at 48 h above 864 µM.

For `O=C1C=CC[C@H](/C=C/c2ccccc2)O1` [GONIOTHALAMIN], the GI in data set [1] is 8 µM; in data set [3] it was 14.8 µM; in data set [4], 14.2 µM; in data set [5], 13.7 µM; in data set [6], 13.9 µM; in data set [7], 13.6 µM. Moreover, the GI in data set [8] stood at 12.7 µM. This compound registered a TGI at 48 h in data set [2] of 27.7 µM.

With `O=C1C=COC(/C=C/c2ccccc2)C1` (stereo unspecified), the GI in data set [1] was 105.3 µM; in data set [3] it was 138.2 µM; in data set [4] it was 58.2 µM; in data set [5], 121.8 µM; in data set [6], 123.6 µM; in data set [7], 82.4 µM. Moreover, the GI in data set [8] turned out to be 152.6 µM. In data set [2], this compound gave a TGI at 48 h of 126 µM.

In the case of `COc1ccc(/C=C/C2CC(=O)C=CO2)cc1` (stereo unspecified), the GI in data set [1] was determined as 239.3 µM; in data set [3], 191.5 µM; in data set [4], 87.4 µM; in data set [5], 151.9 µM; in data set [6] it was 203.9 µM; in data set [7], 149.4 µM. The compound also displayed a GI in data set [8] of 155.5 µM. For the same compound, the TGI at 48 h in data set [2] is 144 µM.

As for `COc1cccc2c1C(=O)c1c(O)c3c(c(O)c1C2=O)C[C@@](O)(C(=O)CO)C[C@@H]3O[C@H]1C[C@H](N)[C@H](O)[C@H](C)O1` [DOXORUBICIN], the GI in data set [1] is 13.5 µM; in data set [3] it was 2.1 µM; in data set [4], 6.3 µM; in data set [5], 2.4 µM; in data set [6] it was 13.9 µM; in data set [7] it was 1.3 µM. This compound also had a GI in data set [8] of 3.7 µM. Moreover, the TGI at 48 h in data set [2] stood at 0.8 µM.

Take `O=C1C=COC(/C=C/c2ccc(C(F)(F)F)cc2)C1` (stereo unspecified): the GI in data set [1] was 51.6 µM; in data set [3], 39.6 µM; in data set [4], 58.2 µM; in data set [5] it was 38.6 µM; in data set [6], 33.3 µM; in data set [7] it was 95.6 µM. Also, the GI in data set [8] amounted to 41.2 µM. In addition, in data set [2], the TGI at 48 h worked out at 123 µM.

`COc1ccc(-c2cc(=O)cco2)cc1`: the GI in data set [1], in data set [3], in data set [4], in data set [5], in data set [6] and in data set [7] was above 1236.3 µM in each case. In data set [8], this compound came in with a GI above 1236.3 µM. In data set [2], the TGI at 48 h was above 1240 µM.

As to `COc1ccc(/C=C/C2CC=CC(=O)N2)c(OC)c1` (stereo unspecified), the GI in data set [1], in data set [3], in data set [4], in data set [5], in data set [6] and in data set [7] was above 964.1 µM each time. Further, the GI in data set [8] was above 964.1 µM. This compound also yielded a TGI at 48 h in data set [2] above 964 µM.

Consider `COc1ccc(/C=C/C2CC=CC(=O)N2)cc1OC` (stereo unspecified), for which the GI in data set [1], in data set [3], in data set [4], in data set [5], in data set [6] and in data set [7] was above 964.1 µM in each case. Further, the GI in data set [8] is above 964.1 µM. This compound also came in with a TGI at 48 h in data set [2] above 964 µM.

Regarding `COc1ccc(/C=C/C2CC=CC(=O)O2)cc1OC` (racemic), the GI in data set [1] worked out at 11.6 µM; in data set [3], 10.9 µM; in data set [4], 16.8 µM; in data set [5] it was 23.9 µM; in data set [6], 17.2 µM; in data set [7] it was 14.6 µM. The GI in data set [8] worked out at 7.8 µM. In data set [2], this compound came in with a TGI at 48 h of 63 µM.

As for `O=C1C=CCC(/C=C/c2ccccc2C(F)(F)F)N1` (stereo unspecified), the GI in data set [1] came to 40.6 µM; in data set [3], 123.4 µM; in data set [4] it was 329.3 µM; in data set [5], 69.9 µM; in data set [6], 195.4 µM; in data set [7], 194.7 µM. Further, in data set [8], the GI was 120.2 µM. Further, net growth in data set [2] stopped (TGI at 48 h) at 249 µM.

As for `O=C1C=COC(/C=C/c2ccc3c(c2)OCO3)C1` (stereo unspecified), the GI was determined as 186.8 µM in data set [1]; 104.1 µM in data set [3]; 101.7 µM in data set [4]; 77 µM in data set [5]; 126.9 µM in data set [6]; 147.4 µM in data set [7]. Moreover, in data set [8], the GI came to 81.4 µM. The same compound yielded a TGI at 48 h in data set [2] of 145 µM.

`O=C1C=CCC(/C=C/c2ccccc2C(F)(F)F)O1` (racemic): the GI was 75.5 µM in data set [1]; 52.3 µM in data set [3]; 295.6 µM in data set [4]; 43.4 µM in data set [5]; 71.7 µM in data set [6]; 241.5 µM in data set [7]. The GI in data set [8] was 50.4 µM. The compound also gave a TGI at 48 h in data set [2] of 82.7 µM.

Take `O=c1ccoc(/C=C/c2ccccc2)c1`: the GI in data set [1] is 514.2 µM; in data set [3], 409.9 µM; in data set [4], 545.5 µM; in data set [5], 285.4 µM; in data set [6], 344.1 µM; in data set [7] it was 508.5 µM. Besides, the GI in data set [8] was 691.1 µM. Besides, the TGI at 48 h in data set [2] amounted to 711 µM.

On to `COc1ccc(/C=C/c2cc(=O)cco2)cc1`, for which the GI stood at 309.9 µM in data set [1]; 376.8 µM in data set [3]; 327.9 µM in data set [4]; 278.4 µM in data set [5]; 379.2 µM in data set [6]; 606.1 µM in data set [7]. This compound also had a GI in data set [8] of 395.9 µM. This compound also returned a TGI at 48 h in data set [2] of 710 µM.

In the case of `COc1cc(/C=C/C2CC=CC(=O)N2)cc(OC)c1` (stereo unspecified), the GI in data set [1] is 203.2 µM; in data set [3], 173.4 µM; in data set [4], 232.1 µM; in data set [5], 169.9 µM; in data set [6], 196.6 µM; in data set [7], 145.5 µM. In data set [8], this compound yielded a GI of 146.4 µM. This compound had a TGI at 48 h in data set [2] of 212 µM.

For the compound `COc1cc(/C=C/C2CC=CC(=O)O2)cc(OC)c1OC` (racemic), the GI in data set [1] was found to be 35.1 µM; in data set [3] it was 18.5 µM; in data set [4], 44.9 µM; in data set [5], 25.1 µM; in data set [6] it was 18.8 µM; in data set [7], 28.8 µM. For the same compound, in data set [8], the GI was 15.3 µM. This compound also came in with a TGI at 48 h in data set [2] of 21.6 µM.

As to `COc1cc(OC)c(OC)cc1/C=C/C1CC=CC(=O)O1` (racemic), the GI turned out to be 9.4 µM in data set [1]; 6 µM in data set [3]; 7.2 µM in data set [4]; 11.5 µM in data set [5]; 15.9 µM in data set [6]; 9.8 µM in data set [7]. For the same compound, in data set [8], the GI is 3.8 µM. Further, in data set [2], the TGI at 48 h amounted to 46.9 µM.

Take `O=C1C=CCC(/C=C/c2ccc(C(F)(F)F)cc2)N1` (stereo unspecified): the GI in data set [1] was found to be 71.8 µM; in data set [3], 127.8 µM; in data set [4] it was 126 µM; in data set [5], 130.3 µM; in data set [6], 139.2 µM; in data set [7] it was 150.4 µM. In data set [8], the GI was found to be 149.5 µM. The same compound came in with a TGI at 48 h in data set [2] of 174 µM.

The values above are taken from ChEMBL document CHEMBL2034868, “Synthesis of methoxylated goniothalamin, aza-goniothalamin and γ-pyrones and their in vitro evaluation against human cancer cells” (Bioorg Med Chem, 2012).
